Tested on: MS2 coat protein
Test: apparent Kd, MS2 coat protein; higher = weaker binding; RNA-MaP array; FMN 200 µM where present
How it was run: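 Two titrations, one without ligand and one with constant ligand, were run with SNAP-549-labelled MS2 coat protein from 0.7 or 1.5 nM, doubling to 3 µM. The targets were designs transcribed by stalled E. coli RNA polymerase on Illumina sequencing-chip clusters, in 100 mM Tris-HCl pH 7.5, 80 mM KCl, 4 mM MgCl2, BSA, DTT, yeast tRNA and Tween-20. The apparent Kd is the median of filtered per-cluster binding-curve fits, with green signal normalised to red-channel RNA signal and control-cluster median Fmax.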

[1] = designed as: OFF switch for flavin mononucleotide, no ligand
[2] = ligand present: flavin mononucleotide, designed as: OFF switch for flavin mononucleotide
[3] = designed as: ON switch for flavin mononucleotide, no ligand
[4] = ligand present: flavin mononucleotide, designed as: ON switch for flavin mononucleotide

Row | Sequence | apparent Kd [1] [nM] | apparent Kd [2] [nM] | apparent Kd [3] [nM] | apparent Kd [4] [nM]
1 | UGUCAUAUAUAGAAGGGUAGUAGGGUUUUACAUGAGGAUCACCCAUGUAUUAUAGGAUAUGUGUAUAGUUUUUAUUCAAGUAUA | 32.8 | 25.4 |  | 
2 | UGUCGGAGAAGAGGAUAUUACAUGAGGAUCACCCAUGUAUGAACCAAUAGCUGGAAACAGCAAUGUAAGAAGGCUGCUCCGACA | 5.32 | 23.1 |  | 
3 | AUGCCGGGCCGAGGAUAUAAGUCUAGGACAUGAGGAUCACCCAUGUAUGUCUUAGAAGGCGGCCCGGCAAGCCUGUUACAGGCA |  |  | 27.7 | 6.6
4 | CCAGGCAGUGUGAGGAUAUCGUGGUCCUUGGAUCACGAGAAGGCACAUGAGGAUCACCCAUGUGAAUAGCUUGG | 22.2 | 87.3 |  | 
5 | ACUAGAAGCGUGAAAUAUCACAUGAGGAUCACCCAUGUGACGCAGGAUAUAACAAAAUCAGAAGGUUAGAAGGGUGAGCACGCC |  |  | 26.8 | 20.2
6 | CGGUGACGUGUAGGAUAUGGAGGUGGGUUUUGGCCAGAAGGACAUGAGGAUCACCCAUGUGGUAGAGGGUUGGCGGCGGCCCGU | 15 | 14.7 |  | 
7 | UUCAUCAAUGAAGGAUAUCUAUGUCCAACAUGAGGAUCACCCAUGUUGAGGAUCACCUAUGUGUAGGAGAAGGUUAAUAUAACU |  |  | 7.98 | 6.38
8 | GUUCUGUUAGGAUAUUGGAAAUCCGUAGCUGUGGCGCGCUUCAAGAAGGAACAUGAGGAUCACCCAUGUGAAAU | 25 | 25.4 |  | 
9 | GGACGUCAGAUUAACAUGAGGAUCACCCAUGUCUUUUGACAUGAGGAUAUGCAUCCUAAUUGGAUGCAGAAGGCAUGGACGUCC |  |  | 1020 | 84
10 | CUCUUGGCAGGAUAUGCUCUCUUAGACAUGAGGAUCACCCAUGUGUUCAUUCUUUCUUUUGCAGAAGGGCCUUAAC | 87.1 | 82.8 |  | 
11 | UGAACUAUGUAGAAGGCCCACAUUAAUAUGUAGGGAGGAUAUACAUGAGGAUCACCCAUGUGAAGAGCAAGAGGGUUUAACAGA | 112 | 143 |  | 
12 | GAAAAGAAAGGAUAUACAGGGAAAUGAACCGCACGUAAACCACAUGAGGAUCACCCAUGUAGAAGGUUCAGUGC | 10.7 | 14.4 |  | 
13 | UUGGACGUCGUAGGAUAUGUAGGAGAUUCCUACAUGAGGAUCACCCAUGUUGACAUGGAAGAAGGACAGAAGGACGAUGUCCAU |  |  | 328 | 20.4
14 | UUCAGCUCGUGAGGAUAUACAUGUGCUGGAAACAGCACUAUUGAGUUCACAUGAGGAUCACCCAUGUAGAAGGCACGAGCUGAG | 15.2 | 27.9 |  | 
15 | AAAGUACAUGAGGAUCACCCAUGUUGAAAAAAUCGAGGAUAUGCGAAAAAAAAAAAAAAAGCAGAAGGUGAAAAAA |  |  | 49 | 42.4
16 | AUGGUACAUGAGGAUCACCCAUGUCAGGAUAUCGGCUUUAACGUGAAAAGAGUGUUAGCGAGAAGGGACUGCUC | 23.6 | 28.7 |  | 
17 | GUCAGCUCGUGAGGAUAUACAUGUGCUGGAUACAGCACUAAUAGAAUCACAUGAGGAUCACCCAUGUAGAAGGCACGAGCUGAU | 17.6 | 39.4 |  | 
18 | AAAUUGUCAGGAUAUCCAGCUAUACGAAAUAUGUAUACACGGGAGAAGGGACAUGAGGAUCACCCAUGUUUGAA | 36.8 | 45.9 |  | 
19 | GGGCCCGGAGGAUAUACAUGAGGAUCACCCAUGUACUCGGGCUCUAUUGGGCUCGGGUGUAGAAGGCCGGGCCC | 13.7 | 14.1 |  | 
20 | CCCGUGUGUUAAGGAUAUGGCAGGCGCGUUGAACCAGAAGGUAGCACAUGAGGAUCACCCAUGUGAAUGCUCGCGACUCGAGCG | 43.6 | 18.2 |  | 
21 | UUUCCGCGAGGAUAUGCGGGCUGUGCUUUUCAUUUCUUACCACAUGAGGAUCACCCAUGUAGAAGGUGCUUCUU | 154 | 136 |  | 
22 | CGUCUAUGCCAGAAGGCAUAAAACAUGAGGAUCACCCAUGUCAAAGACAUGAGGAUAUGGCAUAGACGAAAAGUGCGAAAGCAC |  |  | 17.9 | 4.97
23 | GUAGAGUAAGGAUAUAGAGAAUAGGAUAGAAUGGUUAGAAUCUAGAAGGUACAUGAGGAUCACCCAUGUAAUGU | 21.9 | 19.8 |  | 
24 | CCUAAGGAGACAGGAUAUAGCGUGGUGGCCGGGCUCCAACGGCGAGCGGCGCUAGAAGGGUCACUACAUGAGGAUCACCCAUGU |  |  | 10.2 | 10.9

Row | Sequence | apparent Kd [1] [nM] | apparent Kd [2] [nM] | apparent Kd [3] [nM] | apparent Kd [4] [nM]
25 | GCCAUCGCAUGAGGAUAUGGCACCGUUUCGGUGCCAGAAGGCAUGUCAUAAGACAUGAGGAUCACCCAUGUGAAUAAGAUGGCA |  |  | 360 | 38.5
26 | UAUACUUACGAAGGAUAUGGUUACAUGAGGAUCACCCAUGUAUGUAUAUUGAUCUUGUAUCUUAACCAGAAGGUCGUCACUAUA | 26.3 | 23.4 |  | 
27 | GUCCUUAACGAGGAUAUCGGGCGGGUUUUUGUUUGAGAAGGUGUGACAUGAGGAUCACCCAUGUGGCGCGUGGG | 318 | 258 |  | 
28 | GGAAAAUGAGGAUAUACAUGUUUGAUACCUCUACGCCCGCAACAUGAGGAUCACCCAUGUAGAAGGCAUGAAAA | 15.4 | 44.2 |  | 
29 | CGCCUGCGUAGAAUUAGCAGCUGACAGGAUAUGACAUGAGGAUCACCCAUGUGAAUUAAGAAGAGUCAGAAGGGUCACGACGCG | 9.4 | 10.8 |  | 
30 | CGCAACUCUGCACAGGUCAACAUGAGGAUCACCCAUGUAUUGAGAAGGAGGAAGAAGAGAGAUUCCUAGGAUAUCAGAGUUGCG | 6.45 | 6.74 |  | 
31 | GCUUAGUAAGGAUAUUCACCGAUAAACAUGAGGAUCACCCAUGUCAUGUACCGUCGCCCGGAAGAAGGUACAGGCU | 49.6 | 44.9 |  | 
32 | UAUGUUUUAGGAUAUUGUACUGCUGACAUGAGGAUCACCCAUGUAUGCUAACUCGGCUGUCGAGAAGGAGAAUAUG | 64.3 | 56 |  | 
33 | UCGUAUAAGGGCAUUACACAUGAGGAUCACCCAUGUACGUUAGAGGAUAUGCAUUCCAGUCGAACGUAGAAGGUUAGAGAAGGG | 307 | 268 |  | 
34 | GGAUUACAUGAGGAUCACCCAUGUAGAAGGCGCCUGGGAGACCAGCGCGAGGUAGAAGACCCGGGCGAGGAUAUACAGGAGGGC | 25.5 | 56.4 |  | 
35 | UGAUAGGACAGAGGAUAUACCGAUAGGAGAUACUAUCGACUAUUCCUCACAUGAGGAUCACCCAUGUAGAAGGCUGUCCUAUCU | 15.5 | 60.2 |  | 
36 | AAAGCACAUGAGGAUCACCCAUGUGGAAAUAACACAGGAUAUCUGGCCUAAGCUUAGGCGAGAGAAGGGUGACCUA |  |  | 88.9 | 223
37 | ACUAAACGAGGAUAUACUGACAGGCCUCAGACAUACAUCAAACAUGAGGAUCACCCAUGUAGAAGGCGUAAACU | 37.2 | 36.7 |  | 
38 | AAAACAUGAGGAUCACCCAUGUAAAGAUCGGUUAAUUGUUGUGAGGAUAUACUAAAUUUUAGGUUGUAGAAGGCACUGGGUACA |  |  | 43.1 | 54.9
39 | AUAAACCAAGGAUAUACAUGAGGAUCACCCAUGUUCCCUUGAACCCAGGGUAUGCAAUGUAGAAGGUGGGAAAC | 20 | 29.5 |  | 
40 | GUUACAUGAGGAUCACCCAUGUAUGUGUGGGAGUAAGUGUCUUAGGAUAUCUAUCAUUGAAUUUAAGAGAAGGAAGAUUGUUGU |  |  | 113 | 126
41 | CGAAGUCCGUAGAAGGGUGACAUGAGGAUCACCCAUGUGCGAGCCGUGGGAGUCAGCGGCUCGCCACAGGAUAUACGGAGCACG |  |  | 30.6 | 26
42 | UAUAAGAACGAAGGAUAUGGUUACAUGAGGAUCACCCAUGUAUUAAUAUUGAUCUAUUUUUAUAACCAGAAGGUCGAGAGUAAA | 27.4 | 39.7 |  | 
43 | AAAAAACAUGAGGAUCACCCAUGUCAGGAUAUCGUGCAGAAAAAAAAAAAAAACUGCACGAGAAGGGACAUGAA | 236 | 192 |  | 
44 | AAUAAUAAGGAGGAUAUCGUAUCGGAAACGAUACGAGAAGGCUUAACAUGAGGAUCACCCAUGUUCCUCAAUAA | 31 | 74.8 |  | 
45 | CGUUGAUAAUAUCUUCACAUGAGGAUCACCCAUGUCGCUCGACAGGAUAUAUUUGAGUUGUUUAAGUAGAAGGGUCGCAGAUGC |  |  | 148 | 136
46 | UAUUAUUUAUGAUAUUAUGACAGUAGAAGGCUAUACAUGUUGAUACAUGAGGAUCACCCAUGUAUAGAGGAUAUAUACAUAAAU | 1010 | 884 |  | 
47 | GCACUUCGGCAGAAGGGACUAAGGGUAUGGUAGUCAGGAUAUGCAGGGUGGGCGUUUCACAUGAGGAUCACCCAUGUAGGACCA |  |  | 21.1 | 7.78
48 | UUCUACAAGUAAGGAUAUCGGCUAUAGUUAACUCGAGAAGGUACAUGAGGAUCACCCAUGUAGUAGAUACAGACUACUGGCUUG | 10.9 | 13.3 |  | 

Reference: the EternaBench riboswitch data
